Data published in article PMC5692558 (Proceedings of the National Academy of Sciences of the …, 2017).
Substitutions are numbered along the chain they refer to. Names and notes keep the numbering of the source. “Also recorded” adds a separate entry of the source.

Tests used:
STAC3 W284S = assay: ITC, II–III loop with STAC3 W284S; type: binding, human; conditions: 25 °C, pH 7.4, NAM mutant W284S
human CaV1.2 = assay: CaV1.2 inactivation; type: cell-based; conditions: Xenopus oocytes, two-electrode voltage clamp, Ba^2+ or Ca^2+ solution
Outline: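 Human CaV1.2 α1c (splice variant a1c77) cRNA (8.2–10.9 ng) was co-injected with rabbit β1 (11.7–15.5 ng), with optional rabbit α2δ (11.7 ng) and human STAC3 isoform a (9.8–13.0 ng). Oocytes were held at 18 °C in OR3 (pH 7.6) and recorded 3–4 d later. BAPTA was pre-injected; perfusate was 40 mM Ba2+ or Ca2+, pH 7.4. P/4 leak subtraction; two-tailed unpaired t test.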

[1] = target: T1, STAC2 tandem SH3 domains (residues 296–411) (human, UniProt Q6ZMT1 296-411); assay: ITC
T1 sequence (looked up): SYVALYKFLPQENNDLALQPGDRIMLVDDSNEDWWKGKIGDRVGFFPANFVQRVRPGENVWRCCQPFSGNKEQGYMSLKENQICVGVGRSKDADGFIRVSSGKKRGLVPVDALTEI

[2] = target: T2, STAC1 tandem SH3 domains (residues 288–402) (human, UniProt Q99469 288-402); assay: ITC
T2 sequence (looked up): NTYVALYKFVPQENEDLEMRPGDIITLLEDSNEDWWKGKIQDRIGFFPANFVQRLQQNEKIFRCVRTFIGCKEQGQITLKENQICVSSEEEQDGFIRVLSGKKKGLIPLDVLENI

[3] = target: T3, STAC3 tandem SH3 domains (residues 245–364) (human, UniProt Q96MF2-1 245-364); assay: ITC
T3 sequence (looked up): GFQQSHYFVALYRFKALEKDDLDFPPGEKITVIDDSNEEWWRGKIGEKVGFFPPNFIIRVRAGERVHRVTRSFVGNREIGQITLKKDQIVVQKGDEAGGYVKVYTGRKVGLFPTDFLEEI

stac^−/− myotubes = conditions: ref [16], cited from earlier work
[4] = system: skeletal muscle CaV1.1 complex; conditions: STAC3 W284S; ref [18]; listed as NAM mutation; cited from earlier work
CaV1.2 = conditions: ref [15]; cited from earlier work
[5] = target: T4, STAC2 tandem SH3 domains with Gln-306 mutated to Leu (human, UniProt Q6ZMT1 296-411, Gln-306 to Leu); assay: ITC
T4 sequence (looked up): T1 sequence (looked up) with Q11L

**Q.** Which “interaction detected by ITC” value (STAC3 W284S) does the source give for “CaV1.1 728–775: fragment 728–775 of the CaV1.1 II–III loop (core II–III loop) (NVNEVKDPYPSADFPGDDEEDEPEIPLSPRPRPLAELQLKEKAVPIPE; left off: His6, end not stated, cleaved | maltose-binding protein, end not stated, cleaved)” here?
**A.** Its value is “no longer able to detect an interaction”.

**Q.** What about the “interaction detected by ITC” value (STAC3 W284S; listed as II–III loop peptide) of the same molecule?
**A.** Its value is “decreases the affinity to levels below detection”.

**Q.** With “IPRAAA: mutation at the binding interface tested for CaV1.2 inactivation (NVNEVKDPYPSADFPGDDEEDEPEAALSPAPRPLAELQLKEKAVPIPE; left off: His6, end not stated, cleaved | maltose-binding protein, end not stated, cleaved)” as the molecule, how does the “effect on slowing of CaV1.2 inactivation induced by STAC3” value (human CaV1.2) read?
**A.** Its value is “neither mutations at the binding interface (W284S or IPRAAA) nor an outright deletion of both SH3 domains affected the slowing of inactivation”.

B1: CaV1.1 728–775 (core II–III loop) (domain or fragment, human, UniProt Q13698 728-775, looked up)
chain: NVNEVKDPYPSADFPGDDEEDEPEIPLSPRPRPLAELQLKEKAVPIPE
**Q.** Which Kd [1] does the source give for B1 here?
**A.** The Kd was 1.85 µM.

**Q.** What about the “fold higher affinity than STAC2” value [2] of the same molecule?
**A.** Its value is roughly 2.4 fold.

**Q.** And the “fold higher affinity than STAC2” value [3]?
**A.** The value was roughly 2.2 fold.

B2: W284S: STAC3 disease mutation linked to Native American myopathy (protein)
chain: MTEKEVLESPKPSFPAETRQSGLQRLKQLLRKGSTGTKEMELPPEPQANGEAVGAGGGPIYYIYEEEEEEEEEEEEPPPEPPKLVNDKPHKFKDHFFKKPKFCDVCARMIVLNNKFGLRCKNCKTNIHEHCQSYVEMQRCFGKIPPGFHRAYSSPLYSNQQYACVKDLSAANRNDPVFETLRTGVIMANKERKKGQADKKNPVAAMMEEEPESARPEEGKPQDGNPEGDKKAEKKTPDDKHKQPGFQQSHYFVALYRFKALEKDDLDFPPGEKITVIDDSNEESWRGKIGEKVGFFPPNFIIRVRAGERVHRVTRSFVGNREIGQITLKKDQIVVQKGDEAGGYVKVYTGRKVGLFPTDFLEEI
modifications: left off: His6, end not stated, cleaved | maltose-binding protein, end not stated, cleaved
**Q.** What does the source list for B2?
**A.** effect on slowing of CaV1.2 inactivation induced by STAC3 (human CaV1.2): neither mutations at the binding interface (W284S or IPRAAA) nor an outright deletion of both SH3 domains affected the slowing of inactivation; effect on EC coupling (stac^−/− myotubes; STAC3 W284S (NAM mutation)): diminished EC coupling; also recorded: large reduction in EC coupling; effect on depolarization-induced calcium release (stac^−/− myotubes; reconstituted stac^−/− myotubes, [17]): drastic reduction in depolarization-induced calcium release; recruitment of STAC3 into the skeletal muscle CaV1.1 complex / interaction with CaV1.1 [4]: did not appear to abolish the interaction between CaV1.1 and STAC3

B3: deletion of both SH3 domains: truncated STAC3 missing both SH3 domain (1–244) (protein, UniProt Q96MF2 1-244, looked up, fragment)
chain: MTEKEVLESPKPSFPAETRQSGLQRLKQLLRKGSTGTKEMELPPEPQANGEAVGAGGGPIYYIYEEEEEEEEEEEEPPPEPPKLVNDKPHKFKDHFFKKPKFCDVCARMIVLNNKFGLRCKNCKTNIHEHCQSYVEMQRCFGKIPPGFHRAYSSPLYSNQQYACVKDLSAANRNDPVFETLRTGVIMANKERKKGQADKKNPVAAMMEEEPESARPEEGKPQDGNPEGDKKAEKKTPDDKHKQP
**Q.** With B3 as the molecule, how does the “effect on slowing of CaV1.2 inactivation induced by STAC3” value (human CaV1.2) read?
**A.** Its value is “neither mutations at the binding interface (W284S or IPRAAA) nor an outright deletion of both SH3 domains affected the slowing of inactivation; also recorded: still resulted in slower inactivation”.

B4: STAC3: human STAC3 isoform a (NP_659501.1) (protein)
chain: T3 sequence (looked up)
modifications: left off: His6, end not stated, cleaved | maltose-binding protein, end not stated, cleaved
**Q.** For B4, which “effect on inactivation of CaV1.2” value (CaV1.2) is on record?
**A.** Its value is “dramatic reduction in the speed of inactivation”.

B5: CaV1.1 747–760 (minimal peptide) (peptide, UniProt Q13698 747-760, looked up)
peptide: EDEPEIPLSPRPRP
**Q.** Which “fold lower affinity than wild type” value [5] does the source give for B5 here?
**A.** The value was roughly 2 fold.

**Q.** And the Kd [3]?
**A.** The Kd was 10.6 µM.
